Source: PubChem BioAssay AID1793 (Vanderbilt High Throughput Screening Facility, 2009)

Legend:
Assay in all cases: radioligand displacement at GPCRs, ion channels – biochemical, MDS panel, antagonist ancillary profile, selectivity assay for Cl- transport modulator project, profiling panel (AID 1793)
[1] = target: Adenosine receptor A1 (Homo sapiens) (UniProt P30542); conditions: MDS Pharma radioligand binding panel, % inhibition; at 10 µM; stronger effect = higher value
Outline: (§1)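 Assay system – GPCR, ion channel, transporter off-target panel · Doses – lead compound at one single concentration, 10 µM · Read-out basis – Ancillary (off-target) activity of the lead compound per target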

[2] = target: Adenosine receptor A2a (Homo sapiens) (UniProt P29274); conditions: MDS Pharma radioligand binding panel, % inhibition; measured here: Adenosine A2 human; at 10 µM; stronger effect = higher value
Sequence of Adenosine receptor A2a (Homo sapiens) (P29274 whole entry, looked up): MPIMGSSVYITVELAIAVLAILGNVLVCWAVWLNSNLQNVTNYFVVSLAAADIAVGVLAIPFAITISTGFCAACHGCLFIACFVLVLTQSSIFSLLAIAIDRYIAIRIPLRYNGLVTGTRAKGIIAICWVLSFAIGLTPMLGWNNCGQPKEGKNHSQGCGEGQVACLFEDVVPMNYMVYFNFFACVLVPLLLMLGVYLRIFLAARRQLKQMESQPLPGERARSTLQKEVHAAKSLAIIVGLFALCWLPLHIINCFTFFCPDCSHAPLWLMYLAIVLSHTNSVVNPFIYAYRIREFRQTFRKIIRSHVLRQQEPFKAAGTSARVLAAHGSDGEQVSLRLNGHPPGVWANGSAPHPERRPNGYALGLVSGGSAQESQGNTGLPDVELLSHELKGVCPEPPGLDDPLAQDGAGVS
Outline: as §1

[3] = target: Adenosine receptor A3 (Homo sapiens) (UniProt P0DMS8); conditions: MDS Pharma radioligand binding panel, % inhibition; measured here: Adenosine A3 human; at 10 µM; stronger effect = higher value
Sequence of Adenosine receptor A3 (Homo sapiens) (P0DMS8 whole entry, looked up): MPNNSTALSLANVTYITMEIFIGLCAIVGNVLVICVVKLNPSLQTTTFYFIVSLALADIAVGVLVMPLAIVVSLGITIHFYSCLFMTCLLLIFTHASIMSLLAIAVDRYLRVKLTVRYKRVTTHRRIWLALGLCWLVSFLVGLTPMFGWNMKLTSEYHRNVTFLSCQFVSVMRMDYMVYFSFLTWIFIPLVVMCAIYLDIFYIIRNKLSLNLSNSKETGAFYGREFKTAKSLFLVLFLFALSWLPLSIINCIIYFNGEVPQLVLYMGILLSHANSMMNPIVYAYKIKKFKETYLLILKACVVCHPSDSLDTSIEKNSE
Outline: as §1

[4] = target: Alpha-1A adrenergic receptor (Rattus norvegicus) (UniProt P43140); conditions: MDS Pharma radioligand binding panel, % inhibition; measured here: Adrenergic a1A rat; at 10 µM; stronger effect = higher value
Sequence of Alpha-1A adrenergic receptor (Rattus norvegicus) (P43140 whole entry, looked up): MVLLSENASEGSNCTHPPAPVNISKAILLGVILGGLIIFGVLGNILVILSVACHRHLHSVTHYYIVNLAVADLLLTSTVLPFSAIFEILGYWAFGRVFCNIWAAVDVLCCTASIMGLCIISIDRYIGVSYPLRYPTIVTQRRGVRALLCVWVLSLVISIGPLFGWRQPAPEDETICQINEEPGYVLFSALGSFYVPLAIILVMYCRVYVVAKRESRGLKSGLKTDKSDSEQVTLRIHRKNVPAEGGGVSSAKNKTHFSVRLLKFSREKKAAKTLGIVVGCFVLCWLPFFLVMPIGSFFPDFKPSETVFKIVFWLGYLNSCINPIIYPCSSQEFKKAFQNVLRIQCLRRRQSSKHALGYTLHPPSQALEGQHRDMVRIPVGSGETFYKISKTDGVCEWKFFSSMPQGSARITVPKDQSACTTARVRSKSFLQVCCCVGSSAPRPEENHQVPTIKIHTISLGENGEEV
Outline: as §1

[5] = target: Alpha-1B adrenergic receptor (Rattus norvegicus) (UniProt P15823); conditions: MDS Pharma radioligand binding panel, % inhibition; measured here: Adrenergic a1B rat; at 10 µM; stronger effect = higher value
Sequence of Alpha-1B adrenergic receptor (Rattus norvegicus) (P15823 whole entry, looked up): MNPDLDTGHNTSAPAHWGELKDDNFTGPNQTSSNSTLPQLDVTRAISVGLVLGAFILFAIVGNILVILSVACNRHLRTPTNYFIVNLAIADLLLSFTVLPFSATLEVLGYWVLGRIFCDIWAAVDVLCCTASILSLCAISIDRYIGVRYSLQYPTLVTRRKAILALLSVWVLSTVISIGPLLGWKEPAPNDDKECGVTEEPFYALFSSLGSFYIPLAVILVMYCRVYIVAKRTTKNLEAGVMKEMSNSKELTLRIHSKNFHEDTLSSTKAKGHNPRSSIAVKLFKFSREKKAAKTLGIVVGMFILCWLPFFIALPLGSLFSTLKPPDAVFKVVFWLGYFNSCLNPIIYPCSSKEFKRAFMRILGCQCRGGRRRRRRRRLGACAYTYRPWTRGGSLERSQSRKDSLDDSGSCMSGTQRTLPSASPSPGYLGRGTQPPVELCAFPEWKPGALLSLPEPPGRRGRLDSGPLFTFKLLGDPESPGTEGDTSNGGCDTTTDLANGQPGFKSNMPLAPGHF
Outline: as §1

[6] = target: Alpha-1D adrenergic receptor (Homo sapiens) (UniProt P25100); conditions: MDS Pharma radioligand binding panel, % inhibition; measured here: Adrenergic a1D human; at 10 µM; stronger effect = higher value
Sequence of Alpha-1D adrenergic receptor (Homo sapiens) (P25100 whole entry, looked up): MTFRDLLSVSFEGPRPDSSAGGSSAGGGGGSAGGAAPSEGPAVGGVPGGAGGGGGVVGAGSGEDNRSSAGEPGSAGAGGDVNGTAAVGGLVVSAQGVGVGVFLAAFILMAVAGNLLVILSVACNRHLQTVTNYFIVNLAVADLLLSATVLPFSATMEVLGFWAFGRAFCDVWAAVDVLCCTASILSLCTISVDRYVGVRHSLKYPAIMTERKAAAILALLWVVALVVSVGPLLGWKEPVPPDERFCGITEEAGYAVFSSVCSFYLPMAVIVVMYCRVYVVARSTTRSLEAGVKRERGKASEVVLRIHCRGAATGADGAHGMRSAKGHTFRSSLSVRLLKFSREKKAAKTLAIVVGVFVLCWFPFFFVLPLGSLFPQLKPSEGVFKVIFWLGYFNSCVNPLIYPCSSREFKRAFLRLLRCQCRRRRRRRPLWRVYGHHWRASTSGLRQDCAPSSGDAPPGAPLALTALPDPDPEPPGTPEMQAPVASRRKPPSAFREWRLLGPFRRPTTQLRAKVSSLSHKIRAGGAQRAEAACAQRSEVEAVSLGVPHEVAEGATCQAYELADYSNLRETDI
Outline: as §1

[7] = target: Alpha-2A adrenergic receptor (Homo sapiens) (UniProt P08913); conditions: MDS Pharma radioligand binding panel, % inhibition; measured here: Adrenergic a2A human; at 10 µM; stronger effect = higher value
Sequence of Alpha-2A adrenergic receptor (Homo sapiens) (P08913 whole entry, looked up): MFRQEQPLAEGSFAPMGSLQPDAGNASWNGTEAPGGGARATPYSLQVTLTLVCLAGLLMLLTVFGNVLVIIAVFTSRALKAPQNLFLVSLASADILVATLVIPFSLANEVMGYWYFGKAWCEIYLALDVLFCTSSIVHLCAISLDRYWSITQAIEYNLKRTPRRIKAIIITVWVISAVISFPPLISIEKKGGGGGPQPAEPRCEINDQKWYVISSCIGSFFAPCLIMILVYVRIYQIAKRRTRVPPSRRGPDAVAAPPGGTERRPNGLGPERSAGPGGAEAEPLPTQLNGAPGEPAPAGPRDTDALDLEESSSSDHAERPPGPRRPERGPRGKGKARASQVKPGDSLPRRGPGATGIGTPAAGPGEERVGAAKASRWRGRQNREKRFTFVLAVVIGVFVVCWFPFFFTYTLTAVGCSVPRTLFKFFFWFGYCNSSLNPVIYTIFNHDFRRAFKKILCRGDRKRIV
Outline: as §1

[8] = target: Androgen receptor (Rattus norvegicus) (UniProt P15207); conditions: MDS Pharma radioligand binding panel, % inhibition; measured here: Androgen receptor rat; at 10 µM; stronger effect = higher value
Outline: as §1

[9] = target: B1 bradykinin receptor (Homo sapiens) (UniProt P46663); conditions: MDS Pharma radioligand binding panel, % inhibition; measured here: Bradykinin B1 human; at 10 µM; stronger effect = higher value
Sequence of B1 bradykinin receptor (Homo sapiens) (P46663 whole entry, looked up): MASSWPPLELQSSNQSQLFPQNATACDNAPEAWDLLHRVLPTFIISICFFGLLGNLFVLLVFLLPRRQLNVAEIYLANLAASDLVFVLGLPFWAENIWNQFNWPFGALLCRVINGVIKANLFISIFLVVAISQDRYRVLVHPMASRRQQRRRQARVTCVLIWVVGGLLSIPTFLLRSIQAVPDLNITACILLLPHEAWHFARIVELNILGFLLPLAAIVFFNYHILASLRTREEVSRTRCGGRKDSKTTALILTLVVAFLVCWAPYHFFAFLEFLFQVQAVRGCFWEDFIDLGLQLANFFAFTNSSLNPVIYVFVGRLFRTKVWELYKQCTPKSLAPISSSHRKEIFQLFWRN
Outline: as §1

[10] = target: B2 bradykinin receptor (Homo sapiens) (UniProt P30411); conditions: MDS Pharma radioligand binding panel, % inhibition; measured here: Bradykinin B2 human; at 10 µM; stronger effect = higher value
Sequence of B2 bradykinin receptor (Homo sapiens) (P30411 whole entry, looked up): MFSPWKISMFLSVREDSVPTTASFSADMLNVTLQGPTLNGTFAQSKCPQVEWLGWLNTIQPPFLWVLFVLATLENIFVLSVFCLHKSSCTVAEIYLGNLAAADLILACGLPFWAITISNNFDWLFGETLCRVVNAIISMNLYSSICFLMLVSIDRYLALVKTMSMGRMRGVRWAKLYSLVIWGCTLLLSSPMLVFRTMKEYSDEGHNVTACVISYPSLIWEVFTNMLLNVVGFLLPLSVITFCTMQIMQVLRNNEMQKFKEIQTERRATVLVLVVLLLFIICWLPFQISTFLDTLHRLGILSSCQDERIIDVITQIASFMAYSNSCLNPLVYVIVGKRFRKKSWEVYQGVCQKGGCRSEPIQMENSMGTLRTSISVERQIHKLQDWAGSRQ
Outline: as §1

[11] = target: Beta-1 adrenergic receptor (Homo sapiens) (UniProt P08588); conditions: MDS Pharma radioligand binding panel, % inhibition; measured here: Adrenergic b1 human; at 10 µM; stronger effect = higher value
Sequence of Beta-1 adrenergic receptor (Homo sapiens) (P08588 whole entry, looked up): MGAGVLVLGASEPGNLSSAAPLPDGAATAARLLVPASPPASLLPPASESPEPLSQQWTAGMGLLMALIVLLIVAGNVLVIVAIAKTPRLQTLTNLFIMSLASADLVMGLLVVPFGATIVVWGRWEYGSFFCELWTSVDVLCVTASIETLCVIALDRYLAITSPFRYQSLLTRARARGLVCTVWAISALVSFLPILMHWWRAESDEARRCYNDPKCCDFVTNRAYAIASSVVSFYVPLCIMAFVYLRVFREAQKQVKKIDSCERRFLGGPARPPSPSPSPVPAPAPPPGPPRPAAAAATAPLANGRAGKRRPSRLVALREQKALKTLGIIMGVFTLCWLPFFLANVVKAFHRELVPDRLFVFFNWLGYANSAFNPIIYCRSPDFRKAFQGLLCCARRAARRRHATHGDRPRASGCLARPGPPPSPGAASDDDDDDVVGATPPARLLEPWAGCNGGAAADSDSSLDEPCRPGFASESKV
Outline: as §1

[12] = target: Beta-2 adrenergic receptor (Homo sapiens) (UniProt P07550); conditions: MDS Pharma radioligand binding panel, % inhibition; measured here: Adrenergic b2 human; at 10 µM; stronger effect = higher value
Sequence of Beta-2 adrenergic receptor (Homo sapiens) (P07550 whole entry, looked up): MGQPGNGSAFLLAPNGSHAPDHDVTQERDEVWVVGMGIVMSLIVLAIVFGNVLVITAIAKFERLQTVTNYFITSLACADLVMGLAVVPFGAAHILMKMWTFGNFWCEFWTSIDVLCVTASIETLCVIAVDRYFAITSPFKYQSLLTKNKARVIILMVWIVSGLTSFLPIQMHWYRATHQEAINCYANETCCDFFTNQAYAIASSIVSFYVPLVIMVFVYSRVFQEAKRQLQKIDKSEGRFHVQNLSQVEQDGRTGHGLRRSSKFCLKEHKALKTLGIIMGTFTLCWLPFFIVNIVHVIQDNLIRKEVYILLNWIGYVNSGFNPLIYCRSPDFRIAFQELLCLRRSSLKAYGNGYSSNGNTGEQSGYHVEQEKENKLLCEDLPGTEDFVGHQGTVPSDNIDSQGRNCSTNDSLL
Outline: as §1

[13] = target: Voltage-dependent L-type calcium channel subunit alpha-1C (Rattus norvegicus) (UniProt P22002); conditions: MDS Pharma radioligand binding panel, % inhibition; measured here: L-type Ca channel BTZ rat; at 10 µM; stronger effect = higher value
Outline: as §1

Sequence of Adenosine receptor A1 (Homo sapiens) (P30542 whole entry, looked up): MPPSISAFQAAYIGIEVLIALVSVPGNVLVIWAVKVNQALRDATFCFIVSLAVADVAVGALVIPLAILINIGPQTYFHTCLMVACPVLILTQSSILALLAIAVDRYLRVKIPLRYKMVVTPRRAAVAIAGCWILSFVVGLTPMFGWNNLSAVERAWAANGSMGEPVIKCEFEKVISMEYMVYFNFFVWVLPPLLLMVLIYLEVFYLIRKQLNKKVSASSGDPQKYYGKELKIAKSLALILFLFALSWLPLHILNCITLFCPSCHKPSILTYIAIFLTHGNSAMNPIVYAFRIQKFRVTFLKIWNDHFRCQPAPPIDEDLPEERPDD

## Cc1csc(N(C)C(=O)CSc2ccc(-c3ccccc3)nn2)n1
[1]
  inhibition: 31%
[2]
  inhibition: 38%
[3]
  inhibition: 38%
[4]
  inhibition: 33%
[5]
  inhibition: 3%
[6]
  inhibition: 16%
[7]
  inhibition: -7%
[8]
  inhibition: 4%
[9]
  inhibition: 6%
[10]
  inhibition: 2%
[11]
  inhibition: 10%
[12]
  inhibition: 9%
[13]
  inhibition: 10%
